These results are taken from ChEMBL document CHEMBL1122126, “Pyrazolo[3,4-d]pyrimidine ribonucleosides as anticoccidials. 2. Synthesis and activity of some nucleosides of 4-(alkylamino)-1H-pyrazolo[3, 4-d]pyrimidines” (1982).

In brackets after ≈: the same amount, converted by molar mass. Where only a bound is given, the exact number is not on record here.

In assay [1] the test system is Gallus gallus. In words: Compound tested in vivo for anti-coccidial activity which cleared number of chicks from parasite at 400 ppm in the diet. Type of assay: functional. The procedure, abridged:
(§1)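 Week-old chicks were given a simultaneous infection of Eimeria tenella (Weybridge strain) and E. acervulina (Ongar strain). Compound was mixed into the diet at the stated ppm level. Activity against E. acervulina was judged from oocyst production at day 5. Treated-group weight gain was compared with controls.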

Assay [2] relates to Eimeria tenella. Kind of assay: In vitro minimum inhibitory concentration for Eimeria tenella in embryonic chick liver cells. The class given is functional. The procedure, abridged: (§2)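 E. tenella (Weybridge strain) was grown in cultured embryonic chick liver cells. The minimum inhibitory concentration against parasite growth was determined, and toxicity to the host cells was recorded alongside it.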

Assay [3] concerns Detroit 98. In words: Concentration that inhibited the growth of cultured human detroit 98 cells. Type of assay: functional. The note with it: read-out: ED50 (the source's name). The procedure, abridged: (§3)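 Cloned Detroit 98 cells (human sternal marrow, ATCC CCL 18.1 derivative) or cloned mouse L cells (C3H/AN connective tissue) were grown as monolayers in modified Eagle's medium at 36 °C in a humidified CO2 incubator. Cells were exposed for 70-76 h, and control cultures reached at least two doublings. Total counts were made by electronic counter on replicate cultures. ED50 is the molar concentration giving 50% of control growth, read from a plot.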

Assay [4] has as its system L cells. In words: Concentration that inhibited the growth of Mouse L cells. Type of assay: functional. The note with it: L929, read-out: ED50 (the source's name). The gist of the method: as §3
Assay [5] has as its system Eimeria tenella. Kind of assay: Anti-coccidial activity which cleared number of chicks from parasite. The class given is functional. The gist of the method: as §1
Assay [6] concerns Gallus gallus. In words: Compound tested in vivo for anti-coccidial activity which cleared number of chicks from parasite at 400 ppm in the diet; One chick out of five died and contained lesions due to parasite. The class given is functional.
Assay [7] relates to Gallus gallus. Kind of assay: Compound tested in vivo for anti-coccidial activity which cleared number of chicks from parasite at 100 ppm in the diet; One chick out of five died and contained lesions due to parasite.
Assay [8] is filed under the species Gallus gallus. In words: In vitro minimum inhibitory concentration for Eimeria tenella in embryonic chick liver cells; Toxic. The class given is functional. The procedure, abridged: as §2
The test system of assay [9] is Detroit 98. Kind of assay: Concentration that inhibited the growth of cultured human detroit 98 cells. Type of assay: functional. As to conditions: read-out: ED50 (the source's name). The gist of the method: as §3
Assay [10] relates to L cells. Kind of assay: Concentration that inhibited the growth of Mouse L cells. The note with it: L929, read-out: ED50 (the source's name). The class given is functional. The gist of the method:
as §3

Assay [11] deals with Gallus gallus. In words: Compound tested in vivo for anti-coccidial activity which cleared number of chicks from parasite at 200 p.p.m. in the diet.
The subject of assay [12] is Gallus gallus. Kind of assay: Compound tested in vivo for anti-coccidial activity which cleared number of chicks from parasite at 400 ppm in the diet; Chicks showed decreased weight gain. The class given is functional. The gist of the method:
as §1

The species named for assay [13] is Gallus gallus. In words: In vitro minimum inhibitory concentration for Eimeria tenella in embryonic chick liver cells; Slightly toxic. Type of assay: functional. The gist of the method: as §2
In assay [14] the test system is Gallus gallus. Kind of assay: Compound tested in vivo for anti-coccidial activity which cleared number of chicks from parasite at 25 p.p.m. in the diet. The class given is functional. The procedure, abridged:
as §1

For `O=c1[nH]cnc2c1cnn2[C@@H]1O[C@H](CO)[C@@H](O)[C@H]1O`, the No. of chicks in assay [1] is on record as 0. Besides, the MIC (commonly the lowest concentration that inhibits growth of the organism) in assay [2] came out at 20 µg/mL (≈ 74.6 µM).
`OC[C@H]1OC(n2ncc3c(NCc4ccco4)ncnc32)[C@H](O)[C@@H]1O` (stereo not given in full) displayed an MIC in [2] of 0.31 µg/mL (≈ 0.893 µM). The figures for the EC50 in assay [3] and in assay [4] were 0.3 µM and 3 µM, respectively.
For `CNc1ncnc2c1cnn2C1O[C@H](CO)[C@@H](O)[C@H]1O` (stereo not given in full), the No. of chicks in [5] was 0. In assay [2], inhibition of growth (MIC) required 0.31 µg/mL (≈ 1.1 µM).
In assay [6], `NNc1ncnc2c1cnn2C1O[C@H](CO)[C@@H](O)[C@H]1O` (stereo not given in full) had a No. of chicks of 0. Moreover, the minimal inhibitory concentration (MIC) in assay [2] amounted to 5 µg/mL (≈ 17.7 µM). In addition, the figures for the EC50 in assay [3] and in assay [4] were 20 µM and 100 µM, respectively.
As to `CCCCCCCCNc1ncnc2c1cnn2C1O[C@H](CO)[C@@H](O)[C@H]1O` (stereo not given in full), the MIC in [2] stood at 5 µg/mL (≈ 13.2 µM). In addition, in assay [7], the No. of chicks was determined as 0.
Compound `O=C(Nc1ncnc2c1cnn2C1O[C@H](CO)[C@@H](O)[C@H]1O)c1ccccc1` (stereo not given in full) gave a No. of chicks in assay [5] of 0. Inhibition of growth in assay [8] (MIC) required 5 µg/mL (≈ 13.5 µM). Also, the EC50 in assay [9] and in [10] was above 100 µM in each case.
In assay [5], `OC[C@H]1OC(n2ncc3c(NCc4ccccc4)ncnc32)[C@H](O)[C@@H]1O` (stereo not given in full) showed a No. of chicks of 0. In assay [2], this compound yielded an MIC of 0.31 µg/mL (≈ 0.867 µM).
In assay [5], `CCCCCCN(CCCCCC)c1ncnc2c1cnn2C1O[C@H](CO)[C@@H](O)[C@H]1O` (stereo not given in full) returned a No. of chicks of 1. Besides, the MIC in assay [2] is above 20 µg/mL. Moreover, the EC50 in [3] and in assay [4] was 50 µM in each case.
For the compound `CCCCN(CC)c1ncnc2c1cnn2C1O[C@H](CO)[C@@H](O)[C@H]1O` (stereo not given in full), in assay [5], the No. of chicks stood at 0. The compound also registered an MIC in assay [2] of 5 µg/mL (≈ 14.2 µM).
On to `CN(C)c1ncnc2c1cnn2C1O[C@H](CO)[C@@H](O)[C@H]1O` (stereo not given in full), for which, in assay [2], the minimal inhibitory concentration (MIC) is 5 µg/mL (≈ 16.9 µM). This compound also showed a No. of chicks in assay [11] of 2.
Compound `CCN(CC)c1ncnc2c1cnn2C1O[C@H](CO)[C@@H](O)[C@H]1O` (stereo not given in full) returned a No. of chicks in assay [12] of 1. Moreover, inhibition of growth in assay [2] (MIC) required 5 µg/mL (≈ 15.5 µM).
With `CCCCCCNc1ncnc2c1cnn2C1O[C@H](CO)[C@@H](O)[C@H]1O` (stereo not given in full), the No. of chicks in assay [5] is on record as 0. In assay [2], the MIC turned out to be 1.25 µg/mL (≈ 3.56 µM).
In assay [1], `OC[C@H]1OC(n2ncc3c(N4CCOCC4)ncnc32)[C@H](O)[C@@H]1O` (stereo not given in full) yielded a No. of chicks of 0. Further, in assay [13], the MIC worked out at 20 µg/mL (≈ 59.3 µM).
On to `CC(C)=CCNc1ncnc2c1cnn2C1O[C@H](CO)[C@@H](O)[C@H]1O` (stereo not given in full), for which the No. of chicks in assay [5] and in [14] was 0 each time. The compound further showed a minimum inhibitory concentration (MIC) in assay [2] of 5 µg/mL (≈ 14.9 µM). In addition, the EC50 in [3] was 1.5 µM; in [4], above 100 µM.
`CCNc1ncnc2c1cnn2C1O[C@H](CO)[C@@H](O)[C@H]1O` (stereo not given in full) returned a No. of chicks in assay [1] of 1. Besides, the lowest concentration to inhibit growth in assay [2] (MIC) was 5 µg/mL (≈ 16.9 µM).
In the case of `OC[C@H]1OC(n2ncc3c(NC4CCCC4)ncnc32)[C@H](O)[C@@H]1O` (stereo not given in full), in [5], the No. of chicks is listed as 5. The same compound had an MIC in assay [2] of 0.31 µg/mL (≈ 0.924 µM).
In the case of `CCCCNc1ncnc2c1cnn2C1O[C@H](CO)[C@@H](O)[C@H]1O` (stereo not given in full), the No. of chicks in assay [5] amounted to 0. Besides, the MIC in [2] came out at 1.25 µg/mL (≈ 3.87 µM).
With `OC[C@H]1OC(n2ncc3c(NCCc4ccccc4)ncnc32)[C@H](O)[C@@H]1O` (stereo not given in full), inhibition of growth in [2] (MIC) required 5 µg/mL (≈ 13.5 µM). In assay [7], this compound showed a No. of chicks of 0.
Turning to `Nc1ncnc2c1ncn2[C@@H]1O[C@H](CO)[C@@H](O)[C@H]1O` [ADENOSINE], in assay [5], the No. of chicks worked out at 0. Besides, in assay [8], the lowest concentration to inhibit growth (MIC) was 20 µg/mL (≈ 74.8 µM). For the same compound, the EC50 in assay [3] was 0.08 µM; in [4], 0.3 µM.
